Screening data deposited in PubChem BioAssay by Broad Institute.
An excerpt weighted towards active compounds, which were near 5.8% of everything screened.
IDH1 mut inh – IDH1 R132H (human) inhibition; O75874; IDH1 R132H reductase, diaphorase/resazurin fluorescence, 60 min; inhibition, % at 10 µM; 0.18% of 70,000 active; AID 624101; in the data active means inhibition above about 34%; inconclusive means no clear call, values can overlap the other calls; inactive means below about 11%
T cruzi growth – T. cruzi proliferation inhibition | T. cruzi beta-gal in NIH3T3, GalScreen luminescence, 90 h | inhibition, % at 8.34 µM | 5.9% of 77,000 active | AID 624255;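 active means mean inhibition above about 93%, with at least 55% of replicates each passing it, limit read from the data, passing the limit was not always enough; inconclusive means only one of those two conditions holds; inactive means neither condition holds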
Pf Dd2 growth – blocks growth of Plasmodium falciparum Dd2 parasites; P. falciparum Dd2 growth, SYBR Green, 72 h; stronger effect = lower value; AID 1159554; 2.3% of 94,000 active; activity change, % at 10 µM; in the data active means activity change below about -80%; inconclusive means no clear call, values can overlap the other calls
GASC1 inh – inhibitors of human demethylase GASC-1 KDM4C; GST-KDM4C 2-372, H3K9me3 peptide, LANCE TR-FRET; inhibition, % at 12.5 µM; 0.15% of 96,000 active; AID 720574;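 active means mean replicate inhibition above about 25%, with at least 55% of replicates also reaching it, limit read from the data, passing the limit was not always enough; inconclusive means only one of those two conditions met; inactive means neither condition met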
Target sequence (Q9H3R0 2-372 limits assumed): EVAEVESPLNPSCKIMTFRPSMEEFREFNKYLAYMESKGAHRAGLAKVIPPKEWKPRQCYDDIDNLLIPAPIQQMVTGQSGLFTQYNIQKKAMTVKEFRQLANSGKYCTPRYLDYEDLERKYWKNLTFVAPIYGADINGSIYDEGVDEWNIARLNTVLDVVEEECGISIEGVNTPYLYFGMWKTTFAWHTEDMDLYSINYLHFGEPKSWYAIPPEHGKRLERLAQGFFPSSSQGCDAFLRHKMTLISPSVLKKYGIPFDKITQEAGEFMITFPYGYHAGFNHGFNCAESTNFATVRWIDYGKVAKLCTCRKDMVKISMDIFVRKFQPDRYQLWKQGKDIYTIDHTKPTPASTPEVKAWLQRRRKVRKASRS
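Test system: N-terminal GST-fused human GASC-1 (KDM4C) fragment, residues 2-372; quantity: GASC-1 enzyme at 10 nM final in reaction; dosing: single dose; schedule: 30 min demethylation and 1 h detection at room temperature; signal: LANCE TR-FRET, excitation 340 nm, emissions 618 and 671 nm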
Numbers stand for hits; . = inactive; ? = inconclusive; / = no result shown; ! = a repeat was not active.

SMILES	IDH1 mut inh	T cruzi growth	Pf Dd2 growth	GASC1 inh
C[C@@H]1CCCCO[C@H](CN(C)C(=O)Nc2ccc(F)cc2)[C@@H](C)CN([C@@H](C)CO)C(=O)c2cc(NS(=O)(=O)c3ccc(Cl)cc3)ccc2O1	/	/	-87	.
Cc1noc(C)c1S(=O)(=O)Nc1ccc2c(c1)CC(=O)N([C@H](C)CO)C[C@@H](C)[C@@H](CN(C)Cc1ccc(C(=O)Nc3ccccc3N)cc1)O2	.	/	-89	.
Cc1ccccc1S(=O)(=O)N1C[C@H](O)COC[C@@H]2O[C@H](CC(=O)NCc3ccccc3Cl)CC[C@H]21	/	.	/	.
COc1ccc(S(=O)(=O)Nc2ccc3c(c2)C(=O)N([C@@H](C)CO)C[C@H](C)[C@H](CN(C)C(=O)NC2CCCCC2)OCCCC[C@@H](C)O3)cc1	/	.	-88	.
C[C@@H]1CN([C@H](C)CO)C(=O)c2c(c3ccccc3n2C)-c2ccccc2CO[C@@H]1CN(C)C(=O)c1cc(Cl)cc(Cl)c1	/	/	-92	.
COc1ccc(S(=O)(=O)Nc2ccc3c(c2)CC(=O)N([C@@H](C)CO)C[C@H](C)[C@@H](CN(C)Cc2ccc(C(=O)Nc4ccccc4N)cc2)O3)cc1	.	/	-88.1	.
C[C@@H]1CCCCO[C@@H](CN(C)Cc2ccc3c(c2)OCO3)[C@H](C)CN([C@@H](C)CO)C(=O)c2cc(N(C)C)ccc2O1	/	102!	.	/
COC(=O)C[C@H]1CC[C@H]2[C@@H](COc3ccc(NS(=O)(=O)c4ccccc4Cl)cc3C(=O)N2C)O1	/	/	.	.
C[C@H](CO)N1C[C@H](C)[C@H](CN(C)CC2CC2)OCCCC[C@H](C)Oc2ccc(NC(=O)Nc3ccc(C(F)(F)F)cc3)cc2C1=O	.	/	.	.
O=C(N[C@@H]1CC[C@H](CCNS(=O)(=O)c2ccccc2)O[C@@H]1CO)c1cccc(F)c1	.	.	.	.
C[C@H]1CN([C@@H](C)CO)C(=O)c2c(c3ccccc3n2C)-c2ccccc2CO[C@H]1CN(C)C(=O)c1cc(Cl)cc(Cl)c1	/	/	-88	.
CO[C@@H]1CC[C@@H]2CCOc3c(C#N)cccc3C(=O)N(C)[C@@H](C)C(=O)N(C)C[C@H]1O2	.	.	.	.
C[C@@H]1CN([C@H](C)CO)C(=O)c2cc(/C=C/c3ccccc3)cnc2O[C@@H]1CN(C)C(=O)C1CC1	/	/	-86	.
C[C@@H]1CN([C@H](C)CO)C(=O)c2cc(C#Cc3ccccc3F)cnc2O[C@H]1CN(C)C(=O)c1ccc2c(c1)OCO2	.	.	-86	.
O=[N+]([O-])c1ccccc1S(=O)(=O)N1CCN(S(=O)(=O)Cc2ccccc2)CC1	.	/	/	/
C[C@H](CO)N1C[C@H](C)[C@H](CN(C)Cc2ccccc2)Oc2ncc(-c3ccc(F)cc3)cc2C1=O	.	.	.	.
N#C[C@H]1[C@H](c2ccc(C#CCC3CCCC3)cc2)[C@H](CO)N1C(=O)c1ccccn1	/	104	.	.
C[C@@H]1CN([C@@H](C)CO)S(=O)(=O)c2ccc(C#CCN(C)C)cc2O[C@@H]1CN(C)C(=O)C1CCC1	/	.	.	.
COc1cccc(C(=O)Nc2ccc3c(c2)OC[C@@H](C)N(CC2CC2)C[C@H](C)[C@H](OC)CN(C)C3=O)c1	.	.	.	.
Cc1ccc(C(C)C)cc1OCC(O)Cn1c(C)nc2ccccc21 (configuration not stated)	.	/	/	/
COc1cccc(CN2[C@H](CO)[C@@H](c3ccccc3)C23CN(Cc2ccccc2OC)C3)c1	/	/	-90	.
COc1cccc(C#Cc2ccc([C@H]3[C@@H](CO)N(C(=O)C4CCC4)[C@H]3C#N)cc2)c1	.	.	-85.6	.
COc1ccccc1C#Cc1ccc([C@H]2[C@@H](CO)N(C(=O)C3CC3)[C@H]2C#N)cc1	.	.	?	/
C[C@@H]1CN([C@H](C)CO)C(=O)c2cc(-c3cccnc3)cnc2O[C@@H]1CN(C)Cc1ccc(Oc2ccccc2)cc1	.	.	.	.
COc1ccc2c3c([nH]c2c1)[C@H](CO)N(Cc1cc(F)ccc1F)CC31CN(C(=O)C2CCC2)C1	/	/	-88	.
SMILES	IDH1 mut inh	T cruzi growth	Pf Dd2 growth	GASC1 inh
CCOC(=O)CSc1nc2ccc(Br)cc2c(=O)n1-c1ccccc1OC	.	/	/	/
COc1ccc(NC(=O)Nc2ccc3c(c2)C(=O)N([C@@H](C)CO)C[C@@H](C)[C@H](CN(C)Cc2ccc(C(F)(F)F)cc2)OCCCC[C@@H](C)O3)cc1	.	.	-85.5	.
CC(=O)O[C@@H]1c2c(ccc3ccc(=O)oc23)OC(C)(C)[C@@H]1OC(=O)C=C(C)C	.	/	/	/
N#C[C@@H]1[C@H](c2ccc(C3=CCCCC3)cc2)[C@@H](CO)N1C(=O)NC1CCCC1	/	/	-83	.
CCC(=O)N1CCC2(CC1)CN(Cc1cc(F)ccc1F)[C@@H](CO)c1[nH]c3cc(OC)ccc3c12	/	/	-90	.
COc1ccc2c3c([nH]c2c1)[C@H](CO)N(Cc1cc(F)ccc1F)CC31CCN(C(=O)CN(C)C)CC1	/	/	-81	.
COc1ccc(C#Cc2ccc3c(c2)O[C@@H](CN(C)C(=O)Nc2cccc(OC)c2)[C@H](C)CN([C@@H](C)CO)S3(=O)=O)cc1	/	.	-88	/
C[C@@H]1CN([C@@H](C)CO)C(=O)c2cccc(NC(=O)c3cnccn3)c2O[C@H]1CN(C)Cc1ccc(Cl)c(Cl)c1	.	.	-83	.
C[C@@H]1CCCCO[C@H](CN(C)C(=O)Nc2ccccc2)[C@@H](C)CN([C@H](C)CO)C(=O)c2cc(NS(=O)(=O)c3ccc(Cl)cc3)ccc2O1	.	.	.	.
CNC(=O)C[C@@H]1CC[C@H]2[C@H](COc3ccc(NC(=O)c4ccccc4Cl)cc3C(=O)N2C)O1	/	.	.	.
Cc1noc(C)c1S(=O)(=O)N(C)C[C@H]1OCCCC[C@@H](C)Oc2ccc(NC(=O)Nc3ccc(C(F)(F)F)cc3)cc2C(=O)N([C@@H](C)CO)C[C@H]1C	/	96.9	.	.
CCC(=O)N1CC2(C1)CN(CC1CCOCC1)[C@H](CO)c1c2c2ccc(OC)cc2n1C	/	/	.	.
Cc1ccccc1S(=O)(=O)N1CCCCN2[C@@H](CO)[C@H](c3ccc(C#CCN(C)C)cc3)[C@@H]2C1	/	.	.	.
COc1ccccc1C#Cc1ccc([C@H]2[C@@H](C#N)N(C(=O)C3CCCCC3)[C@H]2CO)cc1	/	.	-92	/
COCC(=O)N1CCCCN2[C@H](C1)[C@@H](c1ccc(-c3ccc(F)cc3)cc1)[C@@H]2CO	/	.	.	.
CN1[C@@H]2c3ccc(-c4ccncc4)c(=O)n3C[C@@H]2[C@@H](CO)[C@@H]1C(=O)NC1Cc2ccccc2C1	/	.	.	.
O=C(NC[C@H]1N[C@@H](CO)[C@H]1c1ccc(-c2ccccc2)cc1)c1ccccc1F	/	.	.	.
CO[C@H]1CN(C)C(=O)c2ccc(NC(=O)C3CCCC3)cc2OC[C@H](C)N(C(C)=O)C[C@H]1C	.	/	/	47.3
Cc1ccccc1S(=O)(=O)N1[C@H](C#N)[C@@H](c2ccc(-c3ccccc3)cc2)[C@@H]1CO	/	.	.	.
COc1ccc2c3c(n(C)c2c1)[C@H](CO)N(C(=O)CC1CC1)CC31CCN(C(=O)C2CC2)CC1	/	/	.	.
C[C@@H]1CCCCO[C@H](CN(C)CC2CC2)[C@H](C)CN([C@H](C)CO)C(=O)c2cc(NC(=O)C3CCCCC3)ccc2O1	/	.	-83	.
